According to ChEMBL document CHEMBL1131261, “Synthesis and antitumor activity of ring A- and F-modified hexacyclic camptothecin analogues” (J Med Chem, 1998):
In brackets after ≈: the same amount, converted by molar mass.

Experiments:
[1] = target: T1, DNA topoisomerase 1 (Homo sapiens) (UniProt P11387); test: Inhibition of topoisomerase-1 compared to SN-38.
T1 sequence (whole entry): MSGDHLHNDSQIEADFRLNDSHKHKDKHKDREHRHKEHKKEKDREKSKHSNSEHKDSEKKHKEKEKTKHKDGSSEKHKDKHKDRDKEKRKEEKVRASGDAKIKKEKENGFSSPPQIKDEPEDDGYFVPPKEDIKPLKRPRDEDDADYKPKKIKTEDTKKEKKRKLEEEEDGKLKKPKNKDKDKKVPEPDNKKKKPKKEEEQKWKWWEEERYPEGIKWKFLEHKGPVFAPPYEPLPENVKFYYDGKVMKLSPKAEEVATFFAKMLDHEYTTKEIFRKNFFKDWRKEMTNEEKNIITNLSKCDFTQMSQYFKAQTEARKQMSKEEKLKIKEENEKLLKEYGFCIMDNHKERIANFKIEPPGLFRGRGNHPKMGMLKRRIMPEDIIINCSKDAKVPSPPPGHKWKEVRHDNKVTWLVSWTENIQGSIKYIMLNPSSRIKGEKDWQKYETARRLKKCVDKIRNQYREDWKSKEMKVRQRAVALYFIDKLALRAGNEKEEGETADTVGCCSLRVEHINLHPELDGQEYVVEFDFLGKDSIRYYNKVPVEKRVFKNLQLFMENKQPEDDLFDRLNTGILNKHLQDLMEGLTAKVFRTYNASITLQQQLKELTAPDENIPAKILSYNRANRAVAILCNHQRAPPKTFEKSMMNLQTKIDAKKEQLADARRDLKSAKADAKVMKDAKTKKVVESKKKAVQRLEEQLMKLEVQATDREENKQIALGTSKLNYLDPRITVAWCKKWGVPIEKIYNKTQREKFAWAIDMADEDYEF
Procedure, shortened: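 DNA relaxation assay with topoisomerase I. IC50 is the concentration that inhibits 50% of the conversion of supercoiled DNA to its relaxed form. Values are given as the ratio of the test IC50 to the IC50 of SN-38.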

HOC-21 cell line = test: In vitro antitumor activity against HOC-21 (human ovarian cancer) cells.; type: functional, cell-based
Procedure, shortened: (§1)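 MTT assay of cell growth after 3 days of incubation. IC50 is the dose that inhibits growth of 50% of the cultivated cells, given in ng/mL.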

QG-56 = test: In vitro antitumor activity against QG-56 (human lung cancer) cells.; type: functional, cell-based; procedure, shortened: as §1
P388 = test: In vitro antitumor activity against P388 (murine leukemia) cells.; type: functional, cell-based; details: Mus musculus

| SMILES | Ratio [1] | IC50 (HOC-21 cell line) [ng/mL] | IC50 (QG-56) [ng/mL] | IC50 (P388) [ng/mL] |
| --- | --- | --- | --- | --- |
| CC[C@@]1(O)C(=O)OCc2c1cc1n(c2=O)Cc2c-1nc1ccc(N)c3c1c2CCC3 | 1.4 | 35.9 (≈ 0.089 µM) | 1.38 (≈ 0.00342 µM) |  |
| CC[C@@]1(O)C(=O)OCc2c1cc1n(c2=O)Cc2c-1nc1cc(Cl)cc3c1c2CCC3 | 0.23 | 14 (≈ 0.0331 µM) | 0.53 (≈ 0.00125 µM) | 0.73 (≈ 0.00173 µM) |
| CC[C@@]1(O)C(=O)OCc2c1cc1n(c2=O)Cc2c-1nc1cc(OC)cc3c1c2CCC3 | 0.7 | 17.4 (≈ 0.0416 µM) | 1.32 (≈ 0.00315 µM) | 1.01 (≈ 0.00241 µM) |
| CC[C@@]1(O)C(=O)OCc2c1cc1n(c2=O)Cc2c-1nc1ccc(O)c3c1c2CCS3 | 1.6 | 153 (≈ 0.361 µM) | 3.68 (≈ 0.00871 µM) | 8.63 (≈ 0.0204 µM) |
| CC[C@@]1(O)C(=O)OCc2c1cc1n(c2=O)Cc2c-1nc1cc(F)c(F)c3c1c2CCC3 | 0.7 | 10.9 (≈ 0.0257 µM) | 0.38 (≈ 0.000895 µM) | 0.48 (≈ 0.00113 µM) |
| CC[C@@]1(O)C(=O)OCc2c1cc1n(c2=O)Cc2c-1nc1cc(F)c(C)c3c1c2CCC3 | 0.51 | 2.06 (≈ 0.0049 µM) | 0.17 (≈ 0.000404 µM) | 0.22 (≈ 0.000523 µM) |
| CC[C@@]1(O)C(=O)OCc2c1cc1n(c2=O)Cc2c-1nc1cc(F)c(F)c3c1c2CCC3O (some centres not stated) | 1.2 | 68.9 (≈ 0.156 µM) | 2.62 (≈ 0.00595 µM) | 3.17 (≈ 0.0072 µM) |
| CC[C@@]1(O)C(=O)OCc2c1cc1n(c2=O)Cc2c-1nc1cc(F)cc3c1c2CCC3 | 0.24 | 3.39 (≈ 0.00834 µM) | 0.16 (≈ 0.000394 µM) | 0.26 (≈ 0.00064 µM) |
| CC[C@@]1(O)C(=O)OCc2c1cc1n(c2=O)Cc2c-1nc1ccc(OC)c3c1c2CCS3 |  | 80.2 (≈ 0.184 µM) | 3.27 (≈ 0.00749 µM) | 6.49 (≈ 0.0149 µM) |
| CC[C@@]1(O)C(=O)OCc2c1cc1n(c2=O)Cc2c-1nc1ccc(OC)c3c1c2CCN3 |  | 106 (≈ 0.254 µM) | 10.6 (≈ 0.0253 µM) | 10.7 (≈ 0.0255 µM) |
| CC[C@@]1(O)C(=O)OCc2c1cc1n(c2=O)Cc2c-1nc1ccc(C#N)c3c1c2CCC3 | 3.9 | 73.5 (≈ 0.178 µM) | 4.21 (≈ 0.0102 µM) | 8.14 (≈ 0.0197 µM) |
| CC[C@@]1(O)C(=O)OCc2c1cc1n(c2=O)Cc2c-1nc1ccc(O)c3c1c2CCC3 | 0.47 |  |  |  |
| CC[C@@]1(O)C(=O)OCc2c1cc1n(c2=O)Cc2c-1nc1cc(O)cc3c1c2CCC3 | 0.17 | 20.6 (≈ 0.0509 µM) | 4.7 (≈ 0.0116 µM) | 0.99 (≈ 0.00245 µM) |
| CC[C@@]1(O)C(=O)OCc2c1cc1n(c2=O)Cc2c-1nc1ccc(OC)c3c1c2CCN3C(C)=O |  | > 500 | 29.8 (≈ 0.0646 µM) | > 62.5 |
| CC[C@@]1(O)C(=O)OCc2c1cc1n(c2=O)Cc2c-1nc1cccc3c1c2CCC3 | 4 | 92.9 (≈ 0.239 µM) | 1.63 (≈ 0.0042 µM) | 5.23 (≈ 0.0135 µM) |
| CCc1c2c(nc3ccc(O)cc13)-c1cc3c(c(=O)n1C2)COC(=O)[C@]3(O)CC [7-ETHYL-10-HYDROXYCAMPTOTHECIN] | 1 | 41.2 (≈ 0.105 µM) | 0.9 (≈ 0.00229 µM) | 1.44 (≈ 0.00367 µM) |
| CC[C@@]1(O)C(=O)OCc2c1cc1n(c2=O)Cc2cc3ccccc3nc2-1 | 0.39 |  |  |  |
| CC[C@@]1(O)C(=O)OCc2c1cc1n(c2=O)Cc2c-1nc1cccc3c1c2CCS3 |  | 33 (≈ 0.0812 µM) | 1.71 (≈ 0.00421 µM) | 3.04 (≈ 0.00748 µM) |
| CC[C@@]1(O)C(=O)OCc2c1cc1n(c2=O)Cc2c-1nc1cc(N)c(O)c3c1c2CCC3 | 2.6 | > 500 | 11.6 (≈ 0.0277 µM) | > 62.5 |
| CC[C@@]1(O)C(=O)OCc2c1cc1n(c2=O)Cc2c-1nc1cc(C)cc3c1c2CCC3 | 3.6 | 101 (≈ 0.251 µM) | 10.3 (≈ 0.0256 µM) | 5.05 (≈ 0.0125 µM) |
| CC[C@@]1(O)C(=O)OCc2c1cc1n(c2=O)Cc2c-1nc1ccc(N)c3c1c2CCO3 | 1.2 | 57.7 (≈ 0.142 µM) | 0.71 (≈ 0.00175 µM) | 2.6 (≈ 0.00641 µM) |
| CC[C@@]1(O)C(=O)OCc2c1cc1n(c2=O)Cc2c-1nc1ccc(N)c3c1c2CCS3 | 0.9 | 8.37 (≈ 0.0199 µM) | 0.4 (≈ 0.000949 µM) | 1.08 (≈ 0.00256 µM) |
